Tests used:
[1] = Stability test of purified probes in human serum; format: in vitro ADME; conditions: 48 h, purified probe, radio-TLC, saline/acetone 1:1, Figure 2
Method in brief: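 Purified 177Lu-labelled probes were held at room temperature and in human serum. Radiochemical purity was sampled at 1, 4, 12, 24 and 48 h by radio-TLC, developed in saline/acetone 1:1 (v/v) and read on a TLC imaging scanner.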

[2] = Biodistribution in tumor-bearing nude mice; format: in vivo; conditions: for tissue uptake at 4 h / tissue uptake at 12 h / tissue uptake at 24 h / tissue uptake at 48 h: female, nude, mouse, iv, 1.85 MBq, total radioactivity; for Tumor/Blood: ratio, n=3
Method in brief: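 Female nude mice bearing subcutaneous K1 tumours (5 × 10^6 cells, right forelimb), used once tumours exceeded 1 cm3. The 177Lu-labelled test compound (1.85 MBq in 100 μL) was injected into the tail vein, n = 3 per time point. Mice were killed at 4, 12, 24 and 48 h. Blood, tumour and organs (including brain, bone, heart) were weighed and gamma-counted. %ID/g = tissue counts/(injected counts × tissue mass) × 100%.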

[3] = system: K1 cells; experiment: In vitro retention assay in K1 cells; format: cell-based; conditions: 6 hrs loading, medium replaced, 2, 4, 6 and 8 hrs, γ-counter
[4] = system: K1 xenografts; experiment: SPECT/CT imaging of K1 xenografts; format: in vivo, nude mice; conditions: SPECT ROI, 24h after tail vein injection of 37 MBq; tumor-bearing mouse
Method in brief: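 Female nude mice bearing K1 xenografts (over 1 cm3) received 37 MBq of the 177Lu-labelled test compound in 100 μL by tail vein. Static SPECT/CT imaging at 4, 12, 24 and 48 h, prone: high-energy collimation, 113 and 208 keV peaks, 256 × 256 matrix, 10-min acquisitions. T/NT was calculated from regions of interest. CT fusion was done at the clearest time point.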

[5] = system: K1 xenografts; experiment: Therapeutic evaluation in tumor-bearing nude mice; format: in vivo
Method in brief: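 K1 xenograft-bearing nude mice, randomised into three groups (n = 5). Each group received tail-vein injections (100 μL) every 4 days, three times: radiolabelled test compound (11.1 MBq/5 μg), unlabelled test compound (5 μg) or 0.9% saline. Followed for 45 days. Tumour volume = a × b²/2 (long, short diameters). Growth curves compared by repeated-measures analysis, survival by log-rank test.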

With `Cc1cn(CC(=O)N(CCNC(=O)COCCOCCNC(=O)COCCOCCNC(=O)CN2CCN(CC(=O)O)CCN(CC(=O)O)CCN(CC(=O)O)CC2)CC(=O)NCCN(CC(=O)NCCN(CC(=O)NCCN(CC(=O)NCCN(CC(=O)NCCN(CC(=O)NCCN(CC(=O)NCCN(CC(=O)NCCN(CC(=O)NCCN(CC(N)=O)C(=O)Cn2cnc3c(N)ncnc32)C(=O)Cn2cnc3c(N)ncnc32)C(=O)Cn2cnc3c(=O)[nH]c(N)nc32)C(=O)Cn2cnc3c(N)ncnc32)C(=O)Cn2ccc(N)nc2=O)C(=O)Cn2cnc3c(=O)[nH]c(N)nc32)C(=O)Cn2cc(C)c(=O)[nH]c2=O)C(=O)Cn2cnc3c(=O)[nH]c(N)nc32)C(=O)Cn2cnc3c(N)ncnc32)c(=O)[nH]c1=O` [^177Lu-asPNA, ^177Lu-DOTA-anti-CITED1-PNA, metal not drawn] the “Radiochemical purity (%)” value [1] was “above 91%”, the tissue uptake at 4 h ([2]; bone) was 2.58 ± 0.63 %ID/g and the tissue uptake at 12 h ([2]; bone) was 1.51 ± 0.55 %ID/g. It also gave a tissue uptake at 24 h ([2]; bone) of 1.03 ± 0.68 %ID/g, a tissue uptake at 48 h ([2]; bone) of 0.52 ± 0.23 %ID/g and a tissue uptake at 4 h ([2]; brain) of 1.53 ± 0.68 %ID/g. It also gave a tissue uptake at 12 h ([2]; brain) of 0.42 ± 0.36 %ID/g, a tissue uptake at 24 h ([2]; brain) of 0.39 ± 0.77 %ID/g and a tissue uptake at 48 h ([2]; brain) of 0.33 ± 0.59 %ID/g. For the same compound, the tissue uptake at 4 h ([2]; heart) was 3.67 ± 0.82 %ID/g, the tissue uptake at 12 h ([2]; heart) was 3.33 ± 0.25 %ID/g and the tissue uptake at 24 h ([2]; heart) was 1.53 ± 0.36 %ID/g. The tissue uptake at 48 h ([2]; heart) was 0.54 ± 0.39 %ID/g, the tissue uptake at 4 h ([2]; intestines) was 4.92 ± 0.45 %ID/g and the tissue uptake at 12 h ([2]; intestines) was 3.17 ± 1.5 %ID/g. The tissue uptake at 24 h ([2]; intestines) was 3.03 ± 0.87 %ID/g, the tissue uptake at 48 h ([2]; intestines) was 0.85 ± 0.27 %ID/g and the tissue uptake at 4 h ([2]; kidney) was 13.8 ± 1.46 %ID/g. For the same compound, the tissue uptake at 12 h ([2]; kidney) was 5.96 ± 1.32 %ID/g, the tissue uptake at 24 h ([2]; kidney) was 2.06 ± 0.49 %ID/g and the tissue uptake at 48 h ([2]; kidney) was 0.87 ± 0.41 %ID/g. For the same compound, the tissue uptake at 4 h ([2]; liver) was 13.2 ± 1.26 %ID/g, the tissue uptake at 12 h ([2]; liver) was 2.42 ± 0.13 %ID/g and the tissue uptake at 24 h ([2]; liver) was 1.81 ± 0.41 %ID/g. For the same compound, the tissue uptake at 48 h ([2]; liver) was 1.53 ± 0.23 %ID/g, the tissue uptake at 4 h ([2]; lung) was 4.21 ± 0.27 %ID/g and the tissue uptake at 12 h ([2]; lung) was 1.86 ± 0.87 %ID/g. For the same compound, the tissue uptake at 24 h ([2]; lung) was 1.66 ± 0.52 %ID/g, the tissue uptake at 48 h ([2]; lung) was 1.07 ± 0.41 %ID/g and the tissue uptake at 4 h ([2]; muscle) was 2.13 ± 0.37 %ID/g. It also gave a tissue uptake at 12 h ([2]; muscle) of 1.21 ± 0.69 %ID/g, a tissue uptake at 24 h ([2]; muscle) of 0.99 ± 0.21 %ID/g and a tissue uptake at 48 h ([2]; muscle) of 0.75 ± 0.18 %ID/g. The tissue uptake at 4 h ([2]; spleen) was 11 ± 1.07 %ID/g, the tissue uptake at 12 h ([2]; spleen) was 4.62 ± 0.58 %ID/g and the tissue uptake at 24 h ([2]; spleen) was 2.07 ± 0.62 %ID/g. The tissue uptake at 48 h ([2]; spleen) was 1.14 ± 0.14 %ID/g, the tissue uptake at 4 h ([2]; stomach) was 4.92 ± 0.26 %ID/g and the tissue uptake at 12 h ([2]; stomach) was 2.34 ± 0.42 %ID/g. The tissue uptake at 24 h ([2]; stomach) was 2.05 ± 1.03 %ID/g, the tissue uptake at 48 h ([2]; stomach) was 0.58 ± 0.27 %ID/g and the tissue uptake at 4 h ([2]; tumor) was 5.78 ± 0.87 %ID/g. For the same compound, the tissue uptake at 12 h ([2]; tumor) was 5.47 ± 1.03 %ID/g, the tissue uptake at 24 h ([2]; tumor) was 4.93 ± 0.47 %ID/g and the tissue uptake at 48 h ([2]; tumor) was 3.05 ± 0.66 %ID/g. The tissue uptake at 4 h ([2]; whole blood) was 9.45 ± 1.1 %ID/g, the tissue uptake at 12 h ([2]; whole blood) was 5.76 ± 0.46 %ID/g and the tissue uptake at 24 h ([2]; whole blood) was 1.98 ± 0.41 %ID/g. It also gave a tissue uptake at 48 h ([2]; whole blood) of 1.77 ± 0.99 %ID/g, a Tumor/Blood ([2]; 4h after tail vein injection of 1.85 MBq, tumor-bearing nude mice) of 0.61±1.24 and a Tumor/Blood ([2]; 12h after tail vein injection of 1.85 MBq, tumor-bearing nude mice) of 0.95±0.97. The “blood-brain barrier passage (brain tissue uptake)” value ([2]; tumor-bearing nude mice, from radioactive marker uptake in brain tissue) was “could not cross the blood-brain barrier”, the cellular retention [3] was “remains in these cells for an extended period of time” and the “T/NT (target/non-target) value” [4] was 5.11. For the same compound, the “tumor growth rate and volume vs asPNA and saline groups” value ([5]; 18 days after injection, n = 5, volume a × b^2/2) was “about two-fold smaller” and the “median survival time longer than those of the other two groups” value ([5]; vs asPNA and saline groups, n = 5) was “at least 13 days”.

Reference: paper PMC6970276 (OncoTargets and therapy, 2020)
